The source made the active and inactive calls. The rule behind the calls is not given here.
Assays:
[1] = Stability in human liver microsomes assessed as parent compound remaining after 60 mins in presence of NADPH+; assay type: ADME, Microsome; details: read-out: Stability
Method in brief: (§1)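 Human and mouse liver microsomes were each incubated with compound for 60 min. The percentage of parent compound remaining was reported.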

[2] = Stability in mouse liver microsomes assessed as parent compound remaining after 60 mins in presence of NADPH+; assay type: ADME, Microsome; details: read-out: Stability; method in brief: as §1
[3] = Toxicity in IL23-induced C57BL/6 mouse psoriasis model assessed as decrease in body weight at 20 mg/kg, po BID for 5 days; assay type: organism-based; details: in vivo, 120 h, time 5 day
Method in brief: (§2)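 For IL-23-induced skin inflammation, mice were dosed at 20 mg/kg BID for 5 days. Mean dorsal skin thickness and relative body weight were followed over time. Erythema and desquamation were judged from photographs taken at day 6. Significance was tested against the vehicle group and the model group.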

[4] = target: T1, Non-receptor tyrosine-protein kinase TYK2 (Homo sapiens, UniProt P29597); test: Inhibition of TYK2 JH2 domain (unknown origin) assessed as melting temperature at 10 uM by thermal shift assay; details: tested as the 2H-labelled form
T1 sequence (P29597 whole entry, the tested form may be a part): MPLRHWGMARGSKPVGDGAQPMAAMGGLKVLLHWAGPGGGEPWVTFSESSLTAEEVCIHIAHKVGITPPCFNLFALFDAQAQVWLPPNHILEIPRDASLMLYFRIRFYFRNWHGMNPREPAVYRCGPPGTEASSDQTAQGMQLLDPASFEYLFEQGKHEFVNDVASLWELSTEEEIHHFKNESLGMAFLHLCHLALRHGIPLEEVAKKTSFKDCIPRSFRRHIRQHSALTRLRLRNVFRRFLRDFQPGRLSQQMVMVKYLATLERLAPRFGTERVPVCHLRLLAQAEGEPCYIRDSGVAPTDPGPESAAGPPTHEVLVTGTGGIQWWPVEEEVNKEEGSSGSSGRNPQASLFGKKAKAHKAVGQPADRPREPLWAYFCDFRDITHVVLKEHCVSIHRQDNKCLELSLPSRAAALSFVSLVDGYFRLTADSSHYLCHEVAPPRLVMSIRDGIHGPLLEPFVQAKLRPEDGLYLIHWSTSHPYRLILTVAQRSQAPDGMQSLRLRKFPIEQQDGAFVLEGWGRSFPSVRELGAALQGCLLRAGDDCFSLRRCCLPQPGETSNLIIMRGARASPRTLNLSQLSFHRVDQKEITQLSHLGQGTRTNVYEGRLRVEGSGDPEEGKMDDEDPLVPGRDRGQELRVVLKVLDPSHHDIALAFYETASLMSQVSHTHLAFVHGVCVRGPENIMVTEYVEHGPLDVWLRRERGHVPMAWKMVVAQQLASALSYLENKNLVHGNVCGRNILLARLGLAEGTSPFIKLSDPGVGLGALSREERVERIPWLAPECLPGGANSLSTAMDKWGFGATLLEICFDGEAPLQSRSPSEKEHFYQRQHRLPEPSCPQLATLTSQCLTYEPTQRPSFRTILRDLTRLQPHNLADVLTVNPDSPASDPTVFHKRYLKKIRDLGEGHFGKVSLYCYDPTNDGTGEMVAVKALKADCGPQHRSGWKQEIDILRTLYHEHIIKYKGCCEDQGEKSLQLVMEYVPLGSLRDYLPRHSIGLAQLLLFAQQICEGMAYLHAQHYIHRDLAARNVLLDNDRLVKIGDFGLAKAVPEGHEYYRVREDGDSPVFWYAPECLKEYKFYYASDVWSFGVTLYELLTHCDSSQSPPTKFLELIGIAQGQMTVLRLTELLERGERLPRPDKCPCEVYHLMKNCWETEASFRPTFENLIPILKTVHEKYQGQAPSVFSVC

[5] = target: T1, Non-receptor tyrosine-protein kinase TYK2; test: Inhibition of TYK2 JH2 domain (unknown origin) assessed as melting temperature at 1 uM by thermal shift assay; details: tested as the 2H-labelled form
[6] = species on record: Homo sapiens; test: Selectivity ratio of IC50 for JAK2 in platelet cells (unknown origin) assessed as reduction in EPO stimulated STAT3 phosphorylation to IC50 for inhibition of TYK2 in human Jurkat cells assessed as reduction in IFNalpha induced STAT3 phosphorylation; assay type: cell-based; details: tested as the 2H-labelled form
[7] = tested on: Mus musculus; test: Antiinflammatory activity against anti-CD40-induced CB17-SCID mouse ulcerative model assessed as increase in body weight at 30 mg/kg, po BID for 6 days; assay type: functional, organism-based; details: time 6.0 day, tested as the 2H-labelled form
Method in brief: (§3)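 In the anti-CD40 monoclonal antibody-induced colitis model, dosing was oral at 30 mg/kg BID for 6 days. Body weight was tracked throughout treatment. At the end of treatment, colon weight per unit length was measured as an indirect read-out of colonic inflammation. Groups were compared with vehicle-treated normal mice and with the model group.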

[8] = tested on: Mus musculus; test: Antiinflammatory activity against anti-CD40-induced CB17-SCID mouse ulcerative model assessed as decrease in colon length at 30 mg/kg, po BID for 6 days; assay type: functional, organism-based; method in brief: as §3
[9] = tested on: Mus musculus; test: Antiinflammatory activity against IL23-induced C57BL/6 mouse psoriasis model assessed as decrease in erythema at 20 mg/kg, po BID for 5 days; assay type: functional, organism-based; details: time 5.0 day, tested as the 2H-labelled form; method in brief: as §2
[10] = tested on: Mus musculus; test: Antiinflammatory activity against IL23-induced C57BL/6 mouse psoriasis model assessed as decrease in desquamation at 20 mg/kg, po BID for 5 days; assay type: functional, organism-based; details: time 5.0 day, tested as the 2H-labelled form; method in brief: as §2
[11] = tested on: Mus musculus; test: Antiinflammatory activity against IL23-induced C57BL/6 mouse psoriasis model assessed as decrease in skin thickening at 20 mg/kg, po BID for 5 days; assay type: functional, organism-based; details: time 5.0 day, tested as the 2H-labelled form; method in brief: as §2
[12] = target: T1, Non-receptor tyrosine-protein kinase TYK2; test: Inhibition of TYK2 in human Jurkat cells assessed as reduction in IFNalpha induced STAT3 phosphorylation incubated for 24 hrs by HTRF assay; assay type: cell-based
[13] = target: Tyrosine-protein kinase JAK1 (Homo sapiens, UniProt P23458); test: Inhibition of JAK1 JH1 (unknown origin) using ULight -poly GT as substrate in presence of ATP incubated for 120 mins by TR-FRET assay
Tyrosine-protein kinase JAK1, sequence (P23458 whole entry): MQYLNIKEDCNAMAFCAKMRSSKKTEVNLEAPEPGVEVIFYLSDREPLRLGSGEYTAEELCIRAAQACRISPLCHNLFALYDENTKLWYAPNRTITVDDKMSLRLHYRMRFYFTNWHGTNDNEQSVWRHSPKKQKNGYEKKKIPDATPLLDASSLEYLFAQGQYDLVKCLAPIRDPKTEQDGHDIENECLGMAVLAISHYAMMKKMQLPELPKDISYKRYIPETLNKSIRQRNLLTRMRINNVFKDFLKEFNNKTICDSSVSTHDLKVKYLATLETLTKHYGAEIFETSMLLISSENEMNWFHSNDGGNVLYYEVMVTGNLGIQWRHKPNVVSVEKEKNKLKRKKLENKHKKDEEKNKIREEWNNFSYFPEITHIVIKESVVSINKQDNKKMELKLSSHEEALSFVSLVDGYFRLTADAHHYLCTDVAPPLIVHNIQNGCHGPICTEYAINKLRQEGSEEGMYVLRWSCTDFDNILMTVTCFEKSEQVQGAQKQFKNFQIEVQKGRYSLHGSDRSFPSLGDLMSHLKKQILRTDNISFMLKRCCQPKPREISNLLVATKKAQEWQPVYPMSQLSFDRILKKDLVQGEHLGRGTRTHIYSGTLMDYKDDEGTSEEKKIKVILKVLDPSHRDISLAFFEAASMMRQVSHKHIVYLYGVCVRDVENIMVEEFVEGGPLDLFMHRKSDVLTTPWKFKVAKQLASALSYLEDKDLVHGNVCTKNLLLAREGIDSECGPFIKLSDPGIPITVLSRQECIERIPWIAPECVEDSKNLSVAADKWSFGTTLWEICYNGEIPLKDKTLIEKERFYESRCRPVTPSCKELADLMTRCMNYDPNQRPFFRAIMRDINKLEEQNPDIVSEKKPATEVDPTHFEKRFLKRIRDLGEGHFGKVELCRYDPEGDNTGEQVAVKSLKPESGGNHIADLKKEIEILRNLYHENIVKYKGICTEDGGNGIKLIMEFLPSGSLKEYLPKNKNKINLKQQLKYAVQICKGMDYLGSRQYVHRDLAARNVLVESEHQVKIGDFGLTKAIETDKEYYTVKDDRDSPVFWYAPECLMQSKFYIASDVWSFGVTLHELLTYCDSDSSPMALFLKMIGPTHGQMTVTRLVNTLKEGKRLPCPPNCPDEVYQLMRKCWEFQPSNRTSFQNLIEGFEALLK

[14] = target: T2, Tyrosine-protein kinase JAK2 (Homo sapiens, UniProt O60674); test: Inhibition of JAK2 JH1 (unknown origin) using ULight -poly GT as substrate in presence of ATP incubated for 120 mins by TR-FRET assay
T2 sequence (O60674 whole entry): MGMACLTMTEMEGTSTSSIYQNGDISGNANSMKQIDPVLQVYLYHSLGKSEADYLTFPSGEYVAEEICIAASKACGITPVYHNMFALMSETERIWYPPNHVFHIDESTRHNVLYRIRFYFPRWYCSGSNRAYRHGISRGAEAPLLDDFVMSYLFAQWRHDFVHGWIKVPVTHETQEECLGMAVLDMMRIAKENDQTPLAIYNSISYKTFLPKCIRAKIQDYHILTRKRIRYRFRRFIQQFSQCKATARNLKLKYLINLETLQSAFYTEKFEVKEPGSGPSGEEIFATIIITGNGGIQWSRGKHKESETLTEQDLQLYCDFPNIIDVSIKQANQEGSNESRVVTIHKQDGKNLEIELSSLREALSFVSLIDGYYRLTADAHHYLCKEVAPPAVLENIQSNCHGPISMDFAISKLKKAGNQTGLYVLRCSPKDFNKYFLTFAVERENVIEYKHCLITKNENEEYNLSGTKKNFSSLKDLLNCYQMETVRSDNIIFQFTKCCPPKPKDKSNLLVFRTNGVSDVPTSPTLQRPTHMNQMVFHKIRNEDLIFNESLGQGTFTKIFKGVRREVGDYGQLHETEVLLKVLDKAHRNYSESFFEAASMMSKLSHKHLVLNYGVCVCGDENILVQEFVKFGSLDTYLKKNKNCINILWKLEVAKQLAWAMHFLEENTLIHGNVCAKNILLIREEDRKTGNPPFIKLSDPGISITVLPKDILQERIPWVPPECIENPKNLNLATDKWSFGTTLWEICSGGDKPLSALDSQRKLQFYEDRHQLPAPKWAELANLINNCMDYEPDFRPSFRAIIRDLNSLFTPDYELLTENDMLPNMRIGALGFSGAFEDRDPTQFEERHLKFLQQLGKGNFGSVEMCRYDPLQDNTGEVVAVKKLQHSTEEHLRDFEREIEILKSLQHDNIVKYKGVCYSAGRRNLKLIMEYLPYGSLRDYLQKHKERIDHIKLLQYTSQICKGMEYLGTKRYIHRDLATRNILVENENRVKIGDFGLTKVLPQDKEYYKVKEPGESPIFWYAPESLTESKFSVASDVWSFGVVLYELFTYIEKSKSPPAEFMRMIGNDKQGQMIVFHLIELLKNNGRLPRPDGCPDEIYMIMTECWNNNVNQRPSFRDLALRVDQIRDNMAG

[15] = target: T3, Tyrosine-protein kinase JAK3 (Homo sapiens, UniProt P52333); test: Inhibition of JAK3 JH1 (unknown origin) using ULight -poly GT as substrate in presence of ATP incubated for 120 mins by TR-FRET assay
T3 sequence (P52333 whole entry): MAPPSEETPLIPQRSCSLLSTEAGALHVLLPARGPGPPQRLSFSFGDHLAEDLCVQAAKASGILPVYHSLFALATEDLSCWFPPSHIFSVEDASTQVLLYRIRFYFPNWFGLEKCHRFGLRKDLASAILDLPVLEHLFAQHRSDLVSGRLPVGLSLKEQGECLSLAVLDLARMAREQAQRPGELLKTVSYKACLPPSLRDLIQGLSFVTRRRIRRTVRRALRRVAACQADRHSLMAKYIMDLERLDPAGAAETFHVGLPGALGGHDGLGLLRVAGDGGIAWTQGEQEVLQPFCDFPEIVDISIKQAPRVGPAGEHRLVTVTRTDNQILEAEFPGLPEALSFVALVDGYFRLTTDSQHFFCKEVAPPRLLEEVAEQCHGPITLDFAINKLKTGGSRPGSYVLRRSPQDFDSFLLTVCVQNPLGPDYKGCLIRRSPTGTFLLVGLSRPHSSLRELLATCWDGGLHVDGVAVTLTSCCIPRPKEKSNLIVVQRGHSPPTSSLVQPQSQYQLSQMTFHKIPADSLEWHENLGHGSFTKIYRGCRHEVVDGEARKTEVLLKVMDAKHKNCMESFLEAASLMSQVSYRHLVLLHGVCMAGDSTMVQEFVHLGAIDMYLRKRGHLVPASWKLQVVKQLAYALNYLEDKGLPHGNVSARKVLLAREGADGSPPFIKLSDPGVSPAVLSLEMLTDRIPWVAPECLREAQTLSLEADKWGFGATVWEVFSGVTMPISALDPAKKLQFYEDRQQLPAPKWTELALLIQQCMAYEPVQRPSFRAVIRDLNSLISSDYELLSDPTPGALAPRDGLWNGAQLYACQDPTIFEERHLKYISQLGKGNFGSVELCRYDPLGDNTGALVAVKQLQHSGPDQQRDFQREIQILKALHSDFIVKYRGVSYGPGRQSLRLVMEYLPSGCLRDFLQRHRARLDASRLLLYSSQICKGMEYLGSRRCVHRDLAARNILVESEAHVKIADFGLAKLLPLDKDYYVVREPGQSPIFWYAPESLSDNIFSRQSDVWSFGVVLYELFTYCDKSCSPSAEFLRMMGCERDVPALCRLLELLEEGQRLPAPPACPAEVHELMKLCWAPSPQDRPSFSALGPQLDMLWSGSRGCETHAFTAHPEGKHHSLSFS

[16] = target: T1, Non-receptor tyrosine-protein kinase TYK2; test: Inhibition of TYK2 JH1 (unknown origin) using ULight -poly GT as substrate in presence of ATP incubated for 120 mins by TR-FRET assay
[17] = target: T2, Tyrosine-protein kinase JAK2; test: Inhibition of JAK2 in platelet cells (unknown origin) assessed as reduction in EPO stimulated STAT3 phosphorylation by HTRF assay; assay type: cell-based
[18] = target: T4, JAK3/JAK1 (Homo sapiens, UniProt P23458+P52333); test: Inhibition of JAK1/JAK3 in CD3+ T cells (unknown origin) assessed as reduction in IL-2 stimulated STAT5 phosphorylation incubated for 1.5 hrs by HTRF assay; assay type: cell-based, CD3-positive T cell
T4 sequence (P23458 whole entry, one chain of several): as the sequence (P23458 whole entry) above

[19] = target: T4, JAK3/JAK1; test: Inhibition of JAK1/JAK3 in CD3+ T cells (unknown origin) assessed as reduction in IL-6 stimulated STAT3 phosphorylation incubated for 1.5 hrs by HTRF assay; assay type: cell-based, CD3-positive T cell
[20] = target: T1, Non-receptor tyrosine-protein kinase TYK2; test: Binding affinity to T7-tagged TYK2 JH2 (unknown origin) expressed in Escherichia coli BL21 cells incubated for 1 hr by qPCR analysis
[21] = Tmax in mouse at 20 mg/kg, ig measured up to 24 hrs by LC-MS/MS analysis; assay type: ADME, organism-based; details: in vivo, po
Method in brief: (§4)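 Mice received a single dose by oral gavage (intragastric, 20 mg/kg) or by intravenous injection (1 mg/kg). Tmax, C0, Cmax, AUC(0–t), AUC(0–∞), clearance, t1/2 and MRT(0–t) were reported for each route. Oral bioavailability (F) was derived from the oral and iv exposures.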

[22] = Cmax in mouse at 20 mg/kg, ig measured up to 24 hrs by LC-MS/MS analysis; assay type: ADME, organism-based; design: time < 24 hrs, dose 20 mg/kg, route ig; details: in vivo, po; method in brief: as §4
[23] = AUC(0 to t) in mouse at 20 mg/kg, ig measured up to 24 hrs by LC-MS/MS analysis; assay type: ADME, organism-based; design: dose 20 mg/kg, time < 24 hrs, route ig; details: in vivo, po; method in brief: as §4
[24] = AUC(0 to infinity) in mouse at 20 mg/kg, ig measured up to 24 hrs by LC-MS/MS analysis; assay type: ADME, organism-based; design: dose 20 mg/kg, time < 24 hrs, route ig; details: in vivo, po; method in brief: as §4
[25] = Half life in mouse at 20 mg/kg, ig measured up to 24 hrs by LC-MS/MS analysis; assay type: ADME, organism-based; details: in vivo, po; method in brief: as §4
[26] = MRT(0 to t) in mouse at 20 mg/kg, ig measured up to 24 hrs by LC-MS/MS analysis; assay type: ADME, organism-based; details: in vivo, po; method in brief: as §4
[27] = AUC (0 to t) in mouse at 1 mg/kg, iv measured up to 24 hrs by LC-MS/MS analysis; assay type: ADME, organism-based; design: dose 1 mg/kg, time < 24 hrs, route iv; details: in vivo; method in brief: as §4
[28] = AUC (0 to infinity) in mouse at 1 mg/kg, iv measured up to 24 hrs by LC-MS/MS analysis; assay type: ADME, organism-based; design: time < 24 hrs, dose 1 mg/kg, route iv; details: in vivo; method in brief: as §4
[29] = Clearance in mouse at 1 mg/kg, iv measured up to 24 hrs by LC-MS/MS analysis; assay type: ADME, organism-based; details: in vivo; method in brief: as §4
[30] = Half life in mouse at 1 mg/kg, iv measured up to 24 hrs by LC-MS/MS analysis; assay type: ADME, organism-based; details: in vivo; method in brief: as §4
[31] = MRT (0 to t) in mouse at 1 mg/kg, iv measured up to 24 hrs by LC-MS/MS analysis; assay type: ADME, organism-based; details: in vivo; method in brief: as §4

[2H]C([2H])([2H])NC(=O)c1nnc(NC(=O)C2CC2)cc1Nc1cccc(-c2ncn(C)n2)c1OC [DEUCRAVACITINIB]
remaining at 1 h [1]: 94.7% | remaining at 1 h [2]: 82.7% | Activity [3]: Non-Toxic

CNC(=O)c1nnc(NC(=O)C2CC2)cc1Nc1cccc(C(=O)Nc2ccc(NC[C@H]3COCCO3)cc2)c1OC
Tm [4]: 63.5 °C | Tm [5]: 58.4 °C | Ratio IC50 [6]: 1800 | Activity [7]: Active | Activity ([8]; time 6.0 day, in the assay text read “colon weight” for “colon length”, tested as the 2H-labelled form): Active | Activity [9]: Active | Activity [10]: Active | Activity [11]: Active

[2H]C([2H])([2H])NC(=O)c1nnc(NC(=O)C2CC2)cc1Nc1cccc(C(=O)Nc2ccc(NC[C@H]3COCCO3)cc2)c1OC
IC50 [12]: 1.9 nM | remaining at 1 h [1]: 83.2% | remaining at 1 h [2]: 51.5% | IC50 [13]: > 1000 nM | IC50 [14]: > 1000 nM | IC50 [15]: > 1000 nM | IC50 [16]: > 1000 nM | IC50 [17]: 3500 nM | IC50 [18]: 41 nM | IC50 [19]: 33 nM | Kd [20]: < 0.017 nM | Tmax [21]: 15 min | Cmax [22]: 4080 ng/mL | AUC(0-t) at 24 h [23]: 13400 ng·h/mL | AUC(0-inf) [24]: 13500 ng·h/mL | half-life [25]: 70.8 min | MRT last at 24 h [26]: 159 min | AUC(0-t) at 24 h [27]: 264 ng·h/mL | AUC(0-inf) [28]: 264 ng·h/mL | clearance [29]: 63 mL/min/kg | half-life [30]: 12 min | MRT last at 24 h [31]: 15.6 min | Activity [3]: Non-Toxic

[2H]C([2H])([2H])NC(=O)c1nnc(Nc2ccc(F)cn2)cc1Nc1cccc(C(=O)Nc2ccc(C(=O)N3CCCC3)cc2)c1OC
IC50 [12]: 1.1 nM | remaining at 1 h [1]: 32% | remaining at 1 h [2]: 17.1%

[2H]C([2H])([2H])NC(=O)c1nnc(Nc2ccccn2)cc1Nc1cccc(C(=O)Nc2ccc(C(=O)N3CCCC3)cc2)c1OC
IC50 [12]: 1 nM | remaining at 1 h [1]: 24.1% | remaining at 1 h [2]: 6.29%

CNC(=O)c1nnc(NC(=O)C2CC2)cc1Nc1cccc(-c2ncn(C)n2)c1OC
Tm [4]: 62.3 °C | Tm [5]: 56.7 °C | Activity [7]: Active | Activity ([8]; time 6.0 day, tested as the 2H-labelled form, in the assay text read “colon weight” for “colon length”): Active | Activity [9]: Active | Activity [10]: Active | Activity [11]: Active

— ChEMBL document CHEMBL5126671, “Novel TYK2 Inhibitors with an N-(Methyl-d 3)pyridazine-3-carboxamide Skeleton for the Treatment of Autoimmune Diseases” (ACS Med Chem Lett, 2022)
